Published values from different studies.
Protocols differ between the studies behind these lines.
STING1 H232R: Stimulator of interferon genes protein (STING1, Homo sapiens, UniProt Q86WV6, H232R)

| Compound | target | assay | setting | measurement | result |
| --- | --- | --- | --- | --- | --- |
| Cn1cc(-c2cc(F)cc(N3CCn4c(cc5c4CCCC5)C3=O)c2CO)cc(Nc2ccc(N3CCN(C4COC4)CC3)cn2)c1=O | Tyrosine-protein kinase Lck (LCK, Homo sapiens, UniProt P06239) | enzyme activity, inhibitor, FRET |  | Ki | 1.07 µM |
| CC(C)C[C@H](NC(=O)[C@H](Cc1ccccc1)NC(=O)[C@H](Cc1ccc(O)cc1)NC(=O)CNC(=O)[C@H](CCCCN)NC(=O)[C@H](CO)NC(=O)[C@H](CCC(N)=O)NC(=O)CNC(=O)[C@@H](NC(=O)[C@H](CO)NC(=O)[C@@H]1CCCN1C(=O)[C@H](CO)NC(=O)[C@H](CCC(N)=O)NC(=O)[C@H](Cc1ccc(O)cc1)NC(=O)[C@H](CCC(=O)O)NC(=O)[C@H](C)NC(=O)[C@H](CCCCN)NC(=O)[C@@H](N)Cc1ccccc1)C(C)C)C(=O)N[C@@H](Cc1ccccc1)C(=O)N[C@@H](CCCNC(=N)N)C(=O)N1CCC[C@H]1C(=O)N[C@@H](CCCNC(=N)N)C(=O)N[C@@H](CC(N)=O)C(N)=O | Neuromedin-U receptor 1 (NMUR1, Homo sapiens, UniProt Q9HB89) | inositol phosphate, agonist, TR-FRET |  | EC50 | 0.00045 µM |
| CCC(C)c1cccc(C(C)CC)c1O (stereo not drawn) | Potassium/sodium hyperpolarization-activated cyclic nucleotide-gated channel 1 (Hcn1, Mus musculus, UniProt O88704) | ion current, two-electrode voltage clamp | oocytes | IC50 | ~30 µM |
| O=C(Nc1ccc(I)cc1)N1CCC(n2c(=O)[nH]c3c(Br)cccc32)CC1 | N-glycosylase/DNA lyase (OGG1, Homo sapiens, UniProt O15527) | enzyme activity, inhibitor, fluorescence |  | IC50 | 0.342 µM |
| Nc1ccn([C@@H]2O[C@H](COP(=O)(O)OP(=O)(O)OP(O)(O)=S)[C@@H](O)[C@H]2O)c(=O)n1 | virB (Shigella flexneri, UniProt P0A247) | binding, ITC |  | Kd | 14.3 µM |
| CCCS(=O)(=O)Nc1ccc(F)c(C(=O)c2c[nH]c3ncc(Br)cc23)c1F | Dual specificity mitogen-activated protein kinase kinase 4 (MAP2K4, Homo sapiens, UniProt P45985) | enzyme activity, inhibitor, ADP detection |  | IC50 | 1.4 µM |
| CCCCCCCCCCCCCC1OC(=O)/C1=C\CCCCC(N)=O (stereo not drawn) | Phosphatidylserine lipase ABHD16A (Homo sapiens, UniProt O95870) | cell-free assay, inhibitor |  | IC50 | 0.2 to 0.5 µM |
| CC(C)C[C@@H]1NC(=O)[C@H](Cc2ccc(O)cc2)NC(=O)[C@H](C(C)C)NC(=O)[C@H](Cc2ccc(O)cc2)NC(=O)[C@H](CC(N)=O)NC(=O)[C@H](Cc2ccccc2)N(C)C(=O)[C@@H]2CCCN2C(=O)[C@H](Cc2ccc(O)cc2)NC(=O)[C@H](C(C)C)NC(=O)[C@H](CC(C)C)NC(=O)[C@H](Cc2ccccc2)NC(=O)CSC[C@@H](C(=O)NCC(N)=O)NC1=O | STING1 H232R | ligand displacement, TR-FRET |  | IC50 | 38 µM |
| O=C(O)C1=CC(O)CC1 (stereo not drawn) | Calcium/calmodulin-dependent protein kinase type II subunit alpha (Rattus norvegicus, UniProt P11275) | cell-free assay, radioligand | pH 6 | Ki | 1.58 µM |
| N=C(N)NCCC[C@H](N)C(=O)O | Nitric oxide synthase, inducible (Nos2, Mus musculus, UniProt P29477) | cell-free assay |  | Kd | 2.6 µM |
| O=C(CCCc1ccc(N(CCCl)CCCl)cc1)NCCC1CCN(CCOc2ccc(Oc3c(-c4ccc(O)cc4)sc4cc(O)ccc34)cc2)CC1 | Estrogen receptor beta (ESR2, Homo sapiens, UniProt Q92731) | ligand displacement, radioligand |  | IC50 | 0.067 µM |
| CC(C)[C@@H]1NC(=O)[C@@H]2CCCN2C(=O)[C@H](Cc2ccccc2)NC(=O)CSC[C@@H](C(=O)N[C@@H](Cc2ccc(O)cc2)C(N)=O)NC(=O)[C@H](Cc2c[nH]c3ccccc23)NC(=O)[C@H](CCCCN)NC(=O)[C@H](Cc2ccccc2)N(C)C(=O)[C@H](Cc2ccccc2)NC1=O | STING1 H232R | ligand displacement, TR-FRET |  | IC50 | 0.18 µM |
